Reference: ChEMBL document CHEMBL4814011, “Discovery of a novel class of inhaled dual pharmacology muscarinic antagonist and β2 agonist (MABA) for the treatment of chronic obstructive pulmonary disease (COPD)” (Bioorg Med Chem Lett, 2021)
Calls of active or inactive are those of the source. The rule behind the calls is not given here.

Experiments:
[1] = target: Muscarinic acetylcholine receptor M3 (Homo sapiens, UniProt P20309); assay: Displacement of [3H]-N-methylscopolamine from human muscarinic M3 receptor
Muscarinic acetylcholine receptor M3, sequence (P20309 whole entry): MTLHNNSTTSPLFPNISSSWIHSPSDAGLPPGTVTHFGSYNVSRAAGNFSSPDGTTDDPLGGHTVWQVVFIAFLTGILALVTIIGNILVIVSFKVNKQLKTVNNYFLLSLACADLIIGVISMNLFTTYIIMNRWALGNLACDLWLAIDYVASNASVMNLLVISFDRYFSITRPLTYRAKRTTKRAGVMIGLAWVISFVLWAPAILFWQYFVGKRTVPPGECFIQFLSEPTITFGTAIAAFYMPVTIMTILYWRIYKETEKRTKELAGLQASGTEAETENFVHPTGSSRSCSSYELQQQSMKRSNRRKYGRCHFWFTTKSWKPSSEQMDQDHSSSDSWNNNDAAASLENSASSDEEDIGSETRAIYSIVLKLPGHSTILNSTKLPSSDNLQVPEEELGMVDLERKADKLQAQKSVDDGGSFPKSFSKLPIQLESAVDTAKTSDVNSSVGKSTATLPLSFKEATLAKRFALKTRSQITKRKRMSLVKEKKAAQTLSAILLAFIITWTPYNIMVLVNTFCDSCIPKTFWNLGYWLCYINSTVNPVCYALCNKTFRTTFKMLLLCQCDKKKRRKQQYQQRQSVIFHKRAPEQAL

[2] = Protein binding in human plasma; assay type: ADME, cell-free; details: for fraction unbound: read-out: PPB (converted)
[3] = target: Beta-2 adrenergic receptor (Homo sapiens, UniProt P07550); assay: Displacement of 125I-cyanopindolol from human adrenergic beta2 receptor
Beta-2 adrenergic receptor, sequence (P07550 whole entry): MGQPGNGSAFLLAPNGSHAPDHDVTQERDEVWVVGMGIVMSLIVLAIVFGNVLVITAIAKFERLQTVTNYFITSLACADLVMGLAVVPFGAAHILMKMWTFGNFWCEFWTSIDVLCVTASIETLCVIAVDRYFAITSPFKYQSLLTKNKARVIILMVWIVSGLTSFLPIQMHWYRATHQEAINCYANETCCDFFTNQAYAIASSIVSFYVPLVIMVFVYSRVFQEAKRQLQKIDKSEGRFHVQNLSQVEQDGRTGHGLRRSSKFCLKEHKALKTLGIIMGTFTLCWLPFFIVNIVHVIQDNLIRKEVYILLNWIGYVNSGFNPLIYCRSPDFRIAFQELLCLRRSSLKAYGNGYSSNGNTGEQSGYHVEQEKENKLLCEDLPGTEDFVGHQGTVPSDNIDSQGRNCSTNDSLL
How it was run: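 Radioligand binding on cloned human β2 adrenoceptor, with displacement of 125I-cyanopindolol.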

[4] = target: beta-2 adrenergic receptor (guinea pig); assay: Agonist activity at beta-2 adrenergic receptor in guinea pig trachea assessed as inhibition of histamine-induced contraction
[5] = (§1) Antagonist activity at muscarinic M3 receptor in guinea pig trachea assessed as inhibition of carbachol-induced contraction; assay type: tissue-based, Cavia porcellus
How it was run: (§2)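 Isolated guinea pig tracheal tissue was contracted with the muscarinic agonist carbachol, and inhibition of contraction was scored. A parallel histamine (H1) challenge, opposed only by the β2 component, was used to estimate the β2 share.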

[6] = Protein binding in rat plasma; assay type: ADME, cell-free; details: for fraction unbound: read-out: PPB (converted)
[7] = species on record: Cavia porcellus; assay: Activity at muscarinic M3 and adrenergic beta2 in guinea pig trachea assessed as time taken for compound action by MABA assay; assay type: tissue-based
[8] = In vivo agonist activity at adrenergic beta2 receptor in guinea pig assessed as reduction in acetylcholine/histamine-induced bronchoconstriction at 3 mg/kg, IT(Intratracheal) measured after 1 hr by Konzett-Roessler methodology relative to control; assay type: functional; details: Cavia porcellus, inhaled or nasal
[9] = In vivo agonist activity at adrenergic beta2 receptor in guinea pig assessed as reduction in acetylcholine/histamine-induced bronchoconstriction at 1 mg/kg, IT(Intratracheal) measured after 1 hr by Konzett-Roessler methodology relative to control; assay type: functional; details: Cavia porcellus, inhaled or nasal
[10] = Protein binding in guinea pig plasma; assay type: ADME, cell-free, Cavia porcellus
[11] = In vivo agonist activity at adrenergic beta2 receptor in guinea pig assessed as reduction in acetylcholine/histamine-induced bronchoconstriction at 3 mg/kg, IT(Intratracheal) measured after 24 hrs by Konzett-Roessler methodology relative to control; assay type: functional; details: Cavia porcellus, inhaled or nasal
[12] = In vivo agonist activity at adrenergic beta2 receptor in guinea pig assessed as reduction in acetylcholine/histamine-induced bronchoconstriction at 1 mg/kg, IT(Intratracheal) measured after 24 hrs by Konzett-Roessler methodology relative to control; assay type: functional; details: Cavia porcellus, inhaled or nasal
[13] = species on record: Cavia porcellus; assay: as §1; assay type: tissue-based; how it was run: as §2

| Structure (SMILES) | Ki [1] | Ki [3] | pIC50 [4] | pIC50 [5] | TIME [7] | TIME ([7]; filed as modulator) | also measured |
| --- | --- | --- | --- | --- | --- | --- | --- |
| O=C(NC(c1ccccc1)c1ccccc1)O[C@H]1CN2CCC1CC2 | 1260 pM | – | – | – | – | – | – |
| O=C(N[C@@H](c1ccccc1)c1ccc(-c2cccc(OCc3ccc(C(=O)NCCCNC[C@H](O)c4ccc(O)c5[nH]c(=O)ccc45)cc3)c2)cc1)O[C@H]1CN2CCC1CC2 | 100 pM | 12.6 pM | 9.8 | 9.7 | > 4.5 h | – | fraction unbound [2]: 0.05; fraction unbound [6]: 0.05 |
| O=C(N[C@@H](c1ccccc1)c1cccc(OCc2ccc(CCNC[C@H](O)c3ccc(O)c4[nH]c(=O)ccc34)cc2)c1)O[C@H]1CN2CCC1CC2 | – | – | 9.1 | 9.3 | > 4.5 h | – | inhibition in vivo at 3 mg/kg [8]: 67%; PPB [2]: 98%; inhibition in vivo at 1 mg/kg [9]: 20%; PPB [10]: 99%; inhibition in vivo at 3 mg/kg [11]: 35%; PPB [6]: 98%; inhibition in vivo at 1 mg/kg [12]: 42% |
| O=C(NC(c1ccccc1)c1cccc(OCCCCCNC[C@H](O)c2ccc(O)c3[nH]c(=O)ccc23)c1)O[C@H]1CN2CCC1CC2 (stereo partly specified) | 398 pM | 25.1 pM | 9 | 8.5 | – | < 0.75 h | – |
| CCN(CCCNC[C@H](O)c1ccc(O)c2[nH]c(=O)ccc12)C(=O)c1ccc(COc2cccc(-c3ccc([C@@H](NC(=O)O[C@H]4CN5CCC4CC5)c4ccccc4)cc3)c2)cc1 | 251 pM | 50.1 pM | 9.5 | 9.5 | > 3.75 h | – | fraction unbound [2]: 0.04; fraction unbound [6]: 0.06 |
| O=C(NC(c1ccccc1)c1cccc(OCCCCCCCCNC[C@H](O)c2ccc(O)c3[nH]c(=O)ccc23)c1)O[C@H]1CN2CCC1CC2 (stereo partly specified) | 158 pM | 200 pM | 7.8 | 8.7 | – | < 1.5 h | – |
| O=C(NC(c1ccccc1)c1cccc(OCCCCCCCNC[C@H](O)c2ccc(O)c3[nH]c(=O)ccc23)c1)O[C@H]1CN2CCC1CC2 (stereo partly specified) | 398 pM | 100 pM | 8.1 | 9.3 | – | < 1.5 h | – |
| O=C(N[C@@H](c1ccccc1)c1cccc(OCCCCCCNC[C@H](O)c2ccc(O)c3[nH]c(=O)ccc23)c1)O[C@H]1CN2CCC1CC2 | 126 pM | 501 pM | – | – | – | – | pIC50 [13]: inactive |
| O=C(NC(c1ccccc1)c1ccc(OCCCCCCCCCNC[C@H](O)c2ccc(O)c3[nH]c(=O)ccc23)cc1)O[C@H]1CN2CCC1CC2 (stereo partly specified) | 10000 pM | 251 pM | 7.3 | 8.3 | > 4.5 h | – | – |
| O=C(N[C@@H](c1ccccc1)c1ccc(-c2cccc(OCc3ccc(C(=O)N(CCCNC[C@H](O)c4ccc(O)c5[nH]c(=O)ccc45)Cc4ccccc4)cc3)c2)cc1)O[C@H]1CN2CCC1CC2 | 126 pM | 100 pM | 9 | 8.7 | > 3 h | – | inhibition in vivo at 3 mg/kg [8]: 63%; fraction unbound [2]: < 0.01; inhibition in vivo at 1 mg/kg [9]: 27%; inhibition in vivo at 3 mg/kg [11]: 20%; fraction unbound [6]: 0.03 |
| O=C(N[C@H](c1ccccc1)c1cccc(OCCCCCCNC[C@H](O)c2ccc(O)c3[nH]c(=O)ccc23)c1)O[C@H]1CN2CCC1CC2 | 3980 pM | 39.8 pM | – | – | – | – | pIC50 [13]: inactive |
| O=C(NC(c1ccccc1)c1cccc(OCCCCCCNC[C@H](O)c2ccc(O)c3[nH]c(=O)ccc23)c1)O[C@H]1CN2CCC1CC2 (stereo partly specified) | 316 pM | 15.8 pM | 9.8 | 9.9 | – | < 2.25 h | – |
| O=C(NC(c1ccccc1)c1cccc(OCCCCCCCCCNC[C@H](O)c2ccc(O)c3[nH]c(=O)ccc23)c1)O[C@H]1CN2CCC1CC2 (stereo partly specified) | 251 pM | 200 pM | 7.3 | 7.5 | > 4.5 h | – | – |
